Data from ChEMBL document CHEMBL1136888, “Design, synthesis, and biological evaluation of novel diarylalkyl amides as TRPV1 antagonists” (Bioorg Med Chem, 2009).

molecular target: Transient receptor potential cation channel subfamily V member 1 (Rattus norvegicus, UniProt O35433); assay: Antagonist activity at TRPV1 in Sprague-Dawley rat DRG neuron assessed as reduction of capsaicin-stimulated 45Ca2+ uptake; assay type: functional
Outline: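 Neonatal Sprague-Dawley rat DRG neurons (all spinal levels) dissociated with collagenase/trypsin and cultured 3 days with C6 glioma-conditioned medium. Washed in HEPES (10 mM, pH 7.4) Ca/Mg-free HBSS. Exposed to 45Ca2+ plus 0.5 µM capsaicin with compound for 10 min at room temperature. Cells washed, SDS-lysed, scintillation counted.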

Chain of Transient receptor potential cation channel subfamily V member 1 (O35433 whole entry): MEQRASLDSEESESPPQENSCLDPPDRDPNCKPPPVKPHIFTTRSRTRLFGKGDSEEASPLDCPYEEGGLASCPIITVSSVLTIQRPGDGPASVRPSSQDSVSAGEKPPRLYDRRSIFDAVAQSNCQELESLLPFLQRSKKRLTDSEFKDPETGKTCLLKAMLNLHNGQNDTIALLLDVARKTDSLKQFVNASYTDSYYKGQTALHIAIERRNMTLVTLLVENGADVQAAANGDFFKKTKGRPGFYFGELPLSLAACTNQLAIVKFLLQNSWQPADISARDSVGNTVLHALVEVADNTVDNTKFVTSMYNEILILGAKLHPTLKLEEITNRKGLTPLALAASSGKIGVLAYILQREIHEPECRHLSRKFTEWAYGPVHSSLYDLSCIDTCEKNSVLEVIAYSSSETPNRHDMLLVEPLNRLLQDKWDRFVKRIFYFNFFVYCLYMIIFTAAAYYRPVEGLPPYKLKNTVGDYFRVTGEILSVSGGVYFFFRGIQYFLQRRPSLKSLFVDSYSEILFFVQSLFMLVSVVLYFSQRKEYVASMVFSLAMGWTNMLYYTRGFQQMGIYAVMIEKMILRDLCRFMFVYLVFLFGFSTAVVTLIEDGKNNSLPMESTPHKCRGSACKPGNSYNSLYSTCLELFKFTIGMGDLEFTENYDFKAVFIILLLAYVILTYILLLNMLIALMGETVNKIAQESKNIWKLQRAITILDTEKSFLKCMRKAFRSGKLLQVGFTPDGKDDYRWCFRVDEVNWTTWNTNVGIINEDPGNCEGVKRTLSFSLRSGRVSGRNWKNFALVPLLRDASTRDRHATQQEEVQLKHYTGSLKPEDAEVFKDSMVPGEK

Which IC50 does the source give for `CC1(C)CCc2cc(CCC(=O)NCc3ccc(NS(C)(=O)=O)c(F)c3)ccc2O1` here?
The IC50 was 7200 nM.

For `CC(C)(C)c1cc(/C=C/C(=O)NCc2ccc(NS(C)(=O)=O)c(F)c2)c2c(c1)CCCO2`, which IC50 is on record?
Its IC50 is 920 nM.

Which IC50 does the source give for `CC(C)(C)Oc1ccc(CCC(=O)NCc2ccc(NS(C)(=O)=O)c(F)c2)cc1` here?
The IC50 was greater than 10000 nM.

Which IC50 does the source give for `CS(=O)(=O)Nc1ccc(CNC(=O)CCc2ccc(C(F)(F)F)cc2)cc1F` here?
The IC50 was 4600 nM.

How did the IC50 turn out when `CC1(c2ccc(CCC(=O)NCc3cc(F)c(NS(C)(=O)=O)c(C#N)c3)cc2)CC1` was run?
Its IC50 is 210 nM.

`CC1(C)CCC(C)(C)c2cc(CCC(=O)NCc3cc(F)c(NS(C)(=O)=O)c(C#N)c3)ccc21` was tested. Which IC50 did it give?
Its IC50 is 57 nM.

With `CC1(C)CCC(C)(C)c2cc(CCC(=O)NCc3ccc(NS(C)(=O)=O)c(F)c3)ccc21` as the compound, how does the IC50 read?
The IC50 was 180 nM.

For `CC(C)Cc1ccc(CCC(=O)NCc2ccc(NS(C)(=O)=O)c(F)c2)cc1`, which IC50 is on record?
Its IC50 is 640 nM.

For `CC1(c2ccc(/C=C/C(=O)NCc3ccc(NS(C)(=O)=O)c(F)c3)cc2)CC1`, which IC50 is on record?
Its IC50 is 390 nM.

Which IC50 does the source give for `CC1(C)CCC(C)(C)c2cc(/C=C/C(=O)NCc3ccc(NS(C)(=O)=O)c(F)c3)ccc21` here?
Its IC50 is 340 nM.

For `CC(C)(C)c1cc2c(c(CCC(=O)NCc3ccc(NS(C)(=O)=O)c(F)c3)c1)OCC2`, which IC50 is on record?
Its IC50 is 5000 nM.

Which IC50 does the source give for `CS(=O)(=O)Nc1ccc(CNC(=O)CCc2ccc(CC3CC3)cc2)cc1F` here?
Its IC50 is 360 nM.

With `CC(C)(C)c1ccc(CNC(=O)NCc2ccc(NS(C)(=O)=O)c(F)c2)cc1` as the compound, how does the IC50 read?
Its IC50 is 710 nM.

`CC(C)Oc1ccc(CCC(=O)NCc2ccc(NS(C)(=O)=O)c(F)c2)cc1` was tested. Which IC50 did it give?
The IC50 was greater than 10000 nM.

How did the IC50 turn out when `CS(=O)(=O)Nc1ccc(CNC(=O)CCc2ccccc2)cc1F` was run?
The IC50 was greater than 10000 nM.

Which IC50 does the source give for `CS(=O)(=O)Nc1ccc(CNC(=O)/C=C/c2ccc(I)cc2)cc1F` here?
Its IC50 is greater than 10000 nM.

With `CC(C)(C)c1cc2c(c(CCC(=O)NCc3ccc(NS(C)(=O)=O)c(F)c3)c1)OCCC2` as the compound, how does the IC50 read?
The IC50 was 280 nM.

With `CC(C)(C)c1ccc(CCC(=O)NCc2cc(F)c(NS(C)(=O)=O)c(C#N)c2)cc1` as the compound, how does the IC50 read?
Its IC50 is 85 nM.

How did the IC50 turn out when `CC(C)(C)c1cc(/C=C/C(=O)NCc2ccc(NS(C)(=O)=O)c(F)c2)c2c(c1)CCO2` was run?
Its IC50 is 1500 nM.

`CC1(C)Cc2cc(CCC(=O)NCc3ccc(NS(C)(=O)=O)c(F)c3)ccc2O1` was tested. Which IC50 did it give?
Its IC50 is greater than 10000 nM.

For `CC(C)(C)c1cc(CCC(=O)NCc2ccc(NS(C)(=O)=O)c(F)c2)cc(C(C)(C)C)c1`, which IC50 is on record?
The IC50 was 200 nM.

For `CC1(C)Cc2cc(/C=C/C(=O)NCc3ccc(NS(C)(=O)=O)c(F)c3)ccc2O1`, which IC50 is on record?
Its IC50 is 4300 nM.

`CC(C)(C)c1ccc(CCC(=O)NCc2ccc(NS(C)(=O)=O)c(F)c2)cc1` was tested. Which IC50 did it give?
Its IC50 is 170 nM.

For `CS(=O)(=O)Nc1ccc(CNC(=O)CCc2cc(C(F)(F)F)cc(C(F)(F)F)c2)cc1F`, which IC50 is on record?
Its IC50 is 2500 nM.

`CS(=O)(=O)Nc1ccc(CNC(=O)CCc2ccc(Br)cc2)cc1F` was tested. Which IC50 did it give?
The IC50 was greater than 10000 nM.

For `CC(C)(C)c1ccc(CNC(=O)CCc2ccc(NS(C)(=O)=O)c(F)c2)cc1`, which IC50 is on record?
The IC50 was 2800 nM.

Which IC50 does the source give for `CC1(C)CCc2cc(/C=C/C(=O)NCc3ccc(NS(C)(=O)=O)c(F)c3)ccc2O1` here?
The IC50 was 1400 nM.
